SIAE inh = human SIAE inhibitors, primary screen, biochemical, fluorescence polarization, FP-Rh probe, 1536-well HTS | SIAE FP-Rh probe binding | inhibition, % at 9.66 µM | actives 0.69% (n = 370,000) | AID 1053197, 2014;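 active = inhibition above a cutoff: mean of compounds within the control limits plus 3 SD of those, cut at about 17% in these data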;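 note: 0% = plate median of compound wells and 100% = probe without SIAE protein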
Target sequence (Q9HAT2 whole entry, looked up): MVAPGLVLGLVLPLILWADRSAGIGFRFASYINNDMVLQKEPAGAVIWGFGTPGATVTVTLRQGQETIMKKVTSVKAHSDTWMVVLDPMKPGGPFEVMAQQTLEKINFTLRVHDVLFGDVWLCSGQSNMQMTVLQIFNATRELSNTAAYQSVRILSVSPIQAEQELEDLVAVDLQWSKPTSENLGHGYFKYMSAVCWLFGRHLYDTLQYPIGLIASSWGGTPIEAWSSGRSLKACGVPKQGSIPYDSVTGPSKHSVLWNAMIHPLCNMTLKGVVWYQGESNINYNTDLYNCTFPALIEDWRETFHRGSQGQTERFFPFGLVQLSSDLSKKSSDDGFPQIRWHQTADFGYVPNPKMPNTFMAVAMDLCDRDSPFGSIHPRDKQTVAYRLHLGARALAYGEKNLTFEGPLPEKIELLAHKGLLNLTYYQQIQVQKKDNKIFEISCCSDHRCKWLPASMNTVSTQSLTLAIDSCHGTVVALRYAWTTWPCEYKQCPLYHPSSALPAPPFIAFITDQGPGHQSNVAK
TCR CD3 inh = inhibitors of human TCR-CD3 interaction, primary screen, biochemical, fluorescence, TAMRA-labeled TCR probe; inhibition, % at 9.4 µM; actives 0.37% (n = 360,000); in the data active = inhibition above about 19%;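 note: recombinant mutant TCR 2C K166C tagged with TAMRA read by polarization; 0% = receptor in buffer alone and 100% = receptor with positive control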
HTRA1 inh = HTRA1 serine protease inhibitors, primary screen, biochemical, fluorescence polarization, HTS. Q92743. recombinant HTRA1, FP-rhodamine activity-based probe. inhibition, % at 5.96 µM. actives 0.5% (n = 340,000). AID 504803, 2011; in the data active = inhibition above about 36%;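 note: 0% = enzyme with DMSO and 100% = wells lacking enzyme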
ABHD4 inh = ABHD4 inhibitors, primary screen, biochemical, fluorescence polarization, mouse. (Lyso)-N-acylphosphatidylethanolamine lipase (Mus musculus), Q8VD66. purified mABHD4, FP-Rh probe fluorescence polarization. inhibition, % at 8.92 µM. actives 0.54% (n = 370,000). AID 720543, 2013;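 active = inhibition exceeding the mean over every tested compound plus 3 SD, cut at about 30% in these data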;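 note: 0% = plate median of compound wells and 100% = S159A mutant with DMSO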
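Test system: mABHD4 protein | Buffer or medium: HEPES pH 7.0 buffer, 150 mM NaCl, 0.01% Pluronic F-127 | Probe or stimulus: FP-Rh fluorescent activity-based probe, added after compound pre-incubation | Timing: Pre-incubation 45 min, probe exposure 60 min, at 25 °C | Technique: Fluorescence polarization, excitation 525 nm, emission 598 nm, BODIPY TMR filters | Repeats: Single well per compound (singlicate)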
PRMT1 FP inh = PRMT1 methyltransferase inhibitors, primary screen, biochemical, fluorescence polarization. recombinant PRMT1, activity-based probe fluorescence polarization. inhibition, % at 2.79 µM. actives 1.3% (n = 370,000). AID 652257, 2013;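 active = inhibition above about 21% made by adding two undisclosed values, limit read from the data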
PRMT1 confirm = PRMT1 methyltransferase inhibitors, confirmation, biochemical, fluorescence polarization, triplicate | shares compounds with PRMT1 FP inh | recombinant His-PRMT1, activity-based probe fluorescence polarization | inhibition, % at 2.79 µM | actives 42% (n = 3,300) | AID 687036, 2013;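 active = mean inhibition across replicates above the hit cutoff derived for the earlier primary screen, cut at about 22% in these data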
* marks the source's active call; other numbers are inactive results; x = no result shown. This is a sample that favours compounds with a hit; in the whole collection about 2.5% have one here.

SMILES	SIAE inh	TCR CD3 inh	HTRA1 inh	ABHD4 inh	PRMT1 FP inh	PRMT1 confirm
COc1ccc(CCNC2CC(=O)N(CCc3ccccc3)C2=O)cc1OC (stereo not given)	-0.2	3.1	2.6	7.7	41.7*	-2.4
COc1ccc(C(C)=O)cc1CSc1nncn1-c1ccccc1	-1.4	6.2	-0.8	-3.6	0.7	x
CC[n+]1c(/C=C2\C=C(C)CC(C)C2)sc2ccccc21 (stereo not given)	x	x	3.1	x	x	x
COc1ccc(CCNC2CC(=O)N(CCc3ccc(OC)c(OC)c3)C2=O)cc1 (stereo not given)	2.6	2.0	2.7	-3.7	77.6*	1.6
COc1ccccc1NS(=O)(=O)c1ccc(O)c(C(=O)OCC(=O)Nc2ccccc2F)c1	4.7	-3.3	-4.2	-0.5	-0.7	x
COc1ccc(C(=S)N2CCN(C)CC2)cc1	-0.9	1.9	-5.3	-0.3	29.9*	8.3
CC1(C)Cc2c(c(N3CCOCC3)nc3sc(C(N)=O)c(N)c23)CO1	3.8	-11.4	0.4	-0.3	37.4*	7.3
Cc1sc(NC(=O)CSc2nnc(C)c(=O)[nH]2)c(C#N)c1C	-3.1	-3.6	-1.5	5.8	26.6*	23.7*
COC(=O)[C@]12C[C@H](CC(=O)N3CCSCC3)C(=O)N(Cc3cccc4ccccc34)C1=C[C@H](COCc1ccccc1)O[C@@H]2C	3.0	x	x	-9.4	-0.5	x
COc1ccccc1NC(CC(=O)c1ccccc1)C(=O)OCC(=O)c1ccc(F)cc1 (stereo not given)	6.3	0.5	-11.4	5.0	35.3*	15.5
COCCSc1ccccc1C(=O)Nc1cc(C)on1	-3.6	-3.4	7.6	6.4	26.2*	22.2*
O=C(CCN1C(=O)c2ccccc2S1(=O)=O)NCc1ccccc1	-4.4	-4.4	-1.6	2.6	2.1	x
CCCCN1C(=O)Cc2c1nc(N)c1c(N)nc(N(CCC)CCC)c(C#N)c21	7.3	5.3	10.2	12.3	17.2	x
O=C(CSc1nnc(-c2ccccc2F)n1C1CC1)NC(=O)c1cccc([N+](=O)[O-])c1	-1.6	6.3	-0.9	-0.7	4.0	x
CCN(C(=O)c1c(N)cnn1C)c1ccccc1	6.9	0.0	1.3	4.9	-1.6	x
Cc1c(Cl)cccc1NC(CC(=O)c1ccccc1)C(=O)OCC(=O)c1cccs1 (stereo not given)	-11.6	-1.3	-27.6	-10.8	62.9*	2.1

Screening results: PubChem BioAssay, The Scripps Research Institute Molecular Screening Center
